Activity calls are given as the source filed them.
Columns and labels:
[1] = system: Mus musculus; assay: Inhibition of morphine-induced antinociceptive activity in subcutaneously dosed Swiss Webster mouse assessed as decrease in latency to tail withdrawal administered 5 mins before morphine stimulation observed for 20 mins by warm water tail withdrawal assay; type: functional
Method in brief: (§1)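 Male Swiss Webster mice, n ≥ 5, baseline latency 2–4 s. Test compound given s.c. 5 min before morphine 10 mg/kg. Tail immersion at 56 ± 0.1 °C 20 min after morphine, 10 s cutoff, %MPE per mouse.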

[2] = Toxicity in placebo-pelleted Swiss Webster mouse assessed as wet dog shakes at 20 mg/kg, sc observed after 20 mins; type: organism-based; details: in vivo
Method in brief: (§2)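 Male Swiss Webster mice, n = 5, placebo-pelleted. Tested 72 h after implantation, following 30 min chamber habituation. Compound given s.c.; wet-dog shakes, escape jumps and paw tremors counted over 20 min.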

[3] = Toxicity in placebo-pelleted Swiss Webster mouse assessed as paw tremors at 20 mg/kg, sc observed after 20 mins; type: organism-based; details: in vivo; method in brief: as §2
[4] = system: Mus musculus; assay: Inhibition of opioid-withdrawal symptom in morphine-pelleted Swiss Webster mouse assessed as reduction in wet dog shakes at 1 mg/kg, sc observed after 20 mins; type: functional, organism-based
Method in brief: (§3)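 Male Swiss Webster mice, n = 5, implanted with 75 mg morphine pellet at base of neck. After 72 h, 30 min habituation in observation chamber, then test compound s.c. Wet-dog shakes, escape jumps and paw tremors counted over 20 min.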

[5] = system: Mus musculus; assay: Inhibition of opioid-withdrawal symptom in morphine-pelleted Swiss Webster mouse assessed as reduction in escape jumps at 50 mg/kg, sc observed after 20 mins; type: functional, organism-based; method in brief: as §3
[6] = system: Mus musculus; assay: Inhibition of opioid-withdrawal symptom in morphine-pelleted Swiss Webster mouse assessed as reduction in paw tremors at 1 mg/kg, sc observed after 20 mins; type: functional, organism-based; method in brief: as §3
[7] = biological target: Mu-type opioid receptor (Mus musculus) (UniProt P42866); assay: (§4) Agonist activity at mouse mu opioid receptor expressed in CHO cells assessed as inhibition of forskolin-induced cAMP formation incubated for 8 min followed by forskolin stimulation by ELISA; type: functional, cell-based
Method in brief: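 mMOR-CHO cells grown to confluency, pre-incubated 30 min at 37°C with 1 mM IBMX, 200 μM Ro 20-1724, bovine serum albumin and 20 mM HEPES (pH 7.2-7.5). Ligand then added with 10 μM forskolin for 8 min at 37°C. Media removed, cells rinsed with PBS, cAMP measured by ELISA. DMEM/F12 used as solvent throughout.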

[8] = system: Mus musculus; assay: Inhibition of opioid-withdrawal symptom in morphine-pelleted Swiss Webster mouse assessed as reduction in paw tremors at 50 mg/kg, sc observed after 20 mins; type: functional, organism-based; method in brief: as §3
[9] = biological target: Mu-type opioid receptor (Mus musculus) (UniProt P42866); assay: Agonist activity at mouse mu opioid receptor expressed in CHO cells cotransfected with Galphaqi5 assessed as intracellular calcium level preincubated for 60 mins in Fluo4AM solution followed by compound addition by Fluo4AM dye based assay; type: functional, cell-based
[10] = biological target: Mu-type opioid receptor (Mus musculus) (UniProt P42866); assay: Agonist activity at recombinant mouse mu opioid receptor expressed in CHO cell membrane assessed as [35]-GTPgammaS binding incubated for […] by scintillation counting method relative to DAMGO
[11] = system: Mus musculus; assay: Inhibition of opioid-withdrawal symptom in morphine-pelleted Swiss Webster mouse assessed as reduction in wet dog shakes at 50 mg/kg, sc observed after 20 mins; type: functional, organism-based; method in brief: as §3
[12] = biological target: Kappa-type opioid receptor (Mus musculus, UniProt P33534); assay: Displacement of [3H]-[…] from mouse kappa opioid receptor expressed in CHO cells incubated for […] by competitive radioligand binding assay; type: cell-based
[13] = system: Mus musculus; assay: Inhibition of morphine-induced antinociceptive activity in Swiss Webster mouse assessed as decrease in latency to tail withdrawal at 10 mg/kg, sc administered 5 mins before morphine stimulation observed for 20 mins by warm water tail withdrawal assay; type: functional, organism-based; method in brief: as §1
[14] = Toxicity in placebo-pelleted Swiss Webster mouse assessed as escape jumps at 20 mg/kg, sc observed after 20 mins; type: organism-based; details: in vivo; method in brief: as §2
[15] = system: Mus musculus; assay: Inhibition of opioid-withdrawal symptom in morphine-pelleted Swiss Webster mouse assessed as reduction in escape jumps at 1 mg/kg, sc observed after 20 mins; type: functional, organism-based; method in brief: as §3
[16] = biological target: T1, Mu-type opioid receptor (Mus musculus, UniProt P42866); assay: Antagonist activity at mouse mu opioid receptor expressed in CHO cells cotransfected with Galphaqi5 assessed as inhibition of DAMGO-induced increase in intracellular calcium concentration preincubated for 60 mins in Fluo4AM solution followed by compound addition and further incubated for 15 mins followed by DAMGO stimulation by Fluo4AM dye based assay; type: functional, cell-based
Method in brief: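 Gαqi5-transfected mMOR-CHO cells loaded 60 min with Fluo-4 AM/probenecid. Triplicate per concentration, at least three repeats, mean ± SEM. Naltrexone as control. IC50 by non-linear regression.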

[17] = biological target: T1, Mu-type opioid receptor; assay: Displacement of [3H]-Naloxone from mouse mu opioid receptor expressed in CHO cells incubated for […] by competitive radioligand binding assay; type: cell-based
[18] = system: Mus musculus; assay: Inhibition of opioid-withdrawal symptom in morphine-pelleted Swiss Webster mouse assessed as reduction in wet dog shakes at 8 mg/kg, sc observed after 20 mins; type: functional, organism-based; method in brief: as §3
[19] = system: Mus musculus; assay: Inhibition of opioid-withdrawal symptom in morphine-pelleted Swiss Webster mouse assessed as reduction in escape jumps at 8 mg/kg, sc observed after 20 mins; type: functional, organism-based; method in brief: as §3
[20] = Selectivity index, ratio of Ki for human delta opioid receptor expressed in CHO cells to Ki for mouse mu opioid receptor expressed in CHO cells
[21] = biological target: T1, Mu-type opioid receptor; assay: Agonist activity at recombinant mouse mu opioid receptor expressed in CHO cell membrane assessed as [35]-GTPgammaS binding incubated for […] by scintillation counting method
[22] = biological target: Delta-type opioid receptor (Homo sapiens, UniProt P41143); assay: Displacement of [3H]-[…] from human delta opioid receptor expressed in CHO cells incubated for […] by competitive radioligand binding assay; type: cell-based
[23] = Selectivity index, ratio of Ki for mouse kappa opioid receptor expressed in CHO cells to Ki for mouse mu opioid receptor expressed in CHO cells
[24] = biological target: T1, Mu-type opioid receptor; assay: as §4; type: functional, cell-based
[25] = system: Mus musculus; assay: Inhibition of opioid-withdrawal symptom in morphine-pelleted Swiss Webster mouse assessed as reduction in paw tremors at 8 mg/kg, sc observed after 20 mins; type: functional, organism-based; method in brief: as §3
[26] = system: Mus musculus; assay: Antinociceptive activity in Swiss Webster mouse assessed as increase in latency to tail withdrawal at 10 mg/kg, sc observed for 20 mins by warm water tail withdrawal assay; type: functional, organism-based
Method in brief: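 Male Swiss Webster mice, 25–30 g, n = 5 per group, baseline tail latency 2–4 s accepted. Compound given s.c. in saline or water. Tail immersed in 56 ± 0.1 °C water 20 min post-dose, 10 s cutoff. %MPE = [(test − control)/(10 − control)] × 100. Saline and morphine as controls.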

[27] = biological target: Delta-type opioid receptor (Mus musculus, UniProt P32300); assay: Displacement of [3H]-diprenorphine from mouse delta opioid receptor expressed in CHO cells incubated for […] by competitive radioligand binding assay; type: cell-based

Cl.O=C(N[C@@H]1CC[C@@]2(O)[C@H]3Cc4ccc(O)c5c4[C@@]2(CCN3CC2CC2)[C@H]1O5)c1cccc2ccoc12
AD50 [1]: 0.18 mg/kg | Activity [2]: Non-Toxic | Activity [3]: Non-Toxic | inhibition [4]: Active | inhibition [5]: Active | inhibition [6]: Active | Emax [7]: 35.7% | inhibition [8]: Active | Activity [9]: inactive | Emax [10]: 27.3% | inhibition [11]: Active | Ki [12]: 0.81 nM | inhibition [13]: Active | Activity [14]: Non-Toxic | inhibition [15]: Active

C[C@@H](NC(=O)[C@@H](N)Cc1ccc(O)cc1)C(=O)NCC(=O)N(C)[C@@H](Cc1ccccc1)C(=O)NCCO
Emax [7]: 82.4%

Cl.O=C(N[C@H]1CC[C@@]2(O)[C@H]3Cc4ccc(O)c5c4[C@@]2(CCN3CC2CC2)[C@H]1O5)c1cccc2ccsc12
AD50 [1]: 0.29 mg/kg | inhibition [4]: Active | IC50 [16]: 566 nM | Ki [17]: 0.31 nM | inhibition [18]: Active | inhibition [19]: Active | inhibition [6]: Active | Ratio Ki [20]: 26.9 | EC50 [21]: 6.21 nM | Ki [22]: 8.35 nM | Ratio Ki [23]: 8.5 | Ki [12]: 2.65 nM | inhibition [13]: Active | EC50 ([24]; cho): Not Active | inhibition [25]: Active | inhibition [15]: Active

Cl.O=C(N[C@H]1CC[C@@]2(O)[C@H]3Cc4ccc(O)c5c4[C@@]2(CCN3CC2CC2)[C@H]1O5)c1cccc2occc12
AD50 [1]: 0.29 mg/kg | inhibition [4]: Active | IC50 [16]: 50.7 nM | Ki [17]: 0.26 nM | inhibition [6]: Active | Emax [7]: 18.9% | Ratio Ki [20]: 65 | EC50 [21]: 0.77 nM | Activity [9]: inactive | Emax [10]: 10% | Ki [22]: 16.9 nM | Ratio Ki [23]: 19.2 | Ki [12]: 4.98 nM | inhibition [13]: Active | EC50 ([24]; read-out: EC50): 80 nM | inhibition [15]: Active

Cl.O=C(N[C@@H]1CC[C@@]2(O)[C@H]3Cc4ccc(O)c5c4[C@@]2(CCN3CC2CC2)[C@H]1O5)c1ccc2ccoc2c1
Ki [17]: 0.18 nM | Ratio Ki [20]: 68.1 | Activity [26]: Active | EC50 [21]: 0.59 nM | Emax [10]: 21.1% | Ki [22]: 12.3 nM | Ratio Ki [23]: 1.7 | Ki [12]: 0.3 nM

Cl.O=C(N[C@@H]1CC[C@@]2(O)[C@H]3Cc4ccc(O)c5c4[C@@]2(CCN3CC2CC2)[C@H]1O5)c1ccc2ccsc2c1
Ki [17]: 0.15 nM | Ratio Ki [20]: 13.6 | Activity [26]: Active | EC50 [21]: 0.21 nM | Emax [10]: 58.7% | Ki [22]: 2.04 nM | Ratio Ki [23]: 1.3 | Ki [12]: 0.2 nM

Cl.O=C(N[C@@H]1CC[C@@]2(O)[C@H]3Cc4ccc(O)c5c4[C@@]2(CCN3CC2CC2)[C@H]1O5)c1cc2ccccc2o1
Ki [17]: 0.16 nM | Ratio Ki [20]: 12.1 | Activity [26]: Active | EC50 [21]: 0.39 nM | Emax [10]: 64.5% | Ki [22]: 1.94 nM | Ratio Ki [23]: 1.4 | Ki [12]: 0.23 nM

Cl.O=C(N[C@@H]1CC[C@@]2(O)[C@H]3Cc4ccc(O)c5c4[C@@]2(CCN3CC2CC2)[C@H]1O5)c1ccc2sccc2c1
Ki [17]: 0.14 nM | Ratio Ki [20]: 9.7 | Activity [26]: Active | EC50 [21]: 0.19 nM | Emax [10]: 75.4% | Ki [22]: 1.36 nM | Ratio Ki [23]: 1.5 | Ki [12]: 0.21 nM

Cl.O=C(N[C@H]1CC[C@@]2(O)[C@H]3Cc4ccc(O)c5c4[C@@]2(CCN3CC2CC2)[C@H]1O5)c1cccc2cc[nH]c12
AD50 [1]: 2.07 mg/kg | Emax [10]: 19.1% | Ki [27]: 13.7 nM

C=CCN1CC[C@]23c4c5ccc(O)c4O[C@H]2C(=O)CC[C@@]3(O)[C@H]1C5
inhibition [4]: Active | inhibition [6]: Active | inhibition [15]: Active

— ChEMBL document CHEMBL4321862, “Application of Bivalent Bioisostere Concept on Design and Discovery of Potent Opioid Receptor Modulators” (J Med Chem, 2019)
